Screens as filed in PubChem.
A selection: hits, their analogues and other compounds. The true share with any hit is near 1.2%.
CR mimetic SO = lowers age-related superoxide in aged yeast cells; AID 2690; 330,000 tested, 0.18% active; S. cerevisiae aged cells, superoxide DHE fluorescence; stronger effect = lower value; superoxide response (% of plate mean), % at 10 µM;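 active = superoxide response under a set limit, about three screen SD below normal, cut at about 65% in these data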;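 note: yeast aged for seven days with compound at 30 °C before DHE staining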
LANA-H2A inh = blocks KSHV LANA binding to histone H2A/H2B | AID 2629 | Q9QR71 | 320,000 tested, 0.6% active | inhibition, % (test concentration not listed) | cell-free LANA-H2A/H2B peptide, fluorescence polarization; in the data active = inhibition mostly above about 10%, no sharp cut-off; inactive = mostly below about 6.7%
proCasp3 act = procaspase-3 (human) activation; AID 463141; activation, % at 8.5 µM; P42574; 330,000 tested, 0.11% active; recombinant procaspase-3 D3A, Ac-DEVD-pNA absorbance 405 nm;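 active = activation above the mean of all tested compounds plus 3 SD, cut at about 21% in these data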
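Assay system: Procaspase-3 D3A mutant, all three cleavage aspartates alanine. Buffer or medium: Zinc-free HEPES saline buffer with Triton X-100. Times: 1 h compound preincubation, 2 h substrate hydrolysis at 25 °C. Measured by: 405 nm absorbance of p-nitroaniline, reads at 0 and 120 min. Read-out basis: percent activation relative to control range. Replicates: singlicate.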
procasp7 counter = counter-screen for procaspase-3 activators: activators of human procaspase-7 | P55210 | recombinant procaspase-7, Ac-DEVD-pNA absorbance 405 nm; D23A/D198A/D206A triple mutant, cannot self-cleave; scale: DMSO 0, 5 µM enzyme 100 | activation, % at 8.5 µM | 330,000 tested, 0.093% active | AID 463210;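 active = percent activation above the screen-wide mean plus 3 SD, cut at about 25% in these data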
Target sequence (P55210 whole entry D23A/D198A/D206A): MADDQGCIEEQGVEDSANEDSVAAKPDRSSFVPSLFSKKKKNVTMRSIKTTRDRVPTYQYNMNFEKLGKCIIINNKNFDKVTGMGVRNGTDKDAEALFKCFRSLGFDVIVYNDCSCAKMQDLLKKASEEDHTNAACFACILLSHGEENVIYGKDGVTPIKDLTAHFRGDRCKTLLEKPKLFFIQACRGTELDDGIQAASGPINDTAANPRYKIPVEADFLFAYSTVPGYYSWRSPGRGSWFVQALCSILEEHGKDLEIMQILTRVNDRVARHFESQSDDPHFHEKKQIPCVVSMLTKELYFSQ
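System: Procaspase-7 triple mutant (PC-7 D3A); measure: % activation from two-timepoint absorbance difference, scaled to controls; times: 1 h compound preincubation, 2 h substrate cleavage, 25 °C; also added: Ac-DEVD-pNA substrate, 400 µM as added; measured by: Epi-absorbance of released pNA at 405 nm, two timepoints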
ASAP1 GAP inh = blocks human ASAP1-stimulated Arf1 GTP hydrolysis. GDP FP detection. inhibition, % at 16.5 µM. 360,000 tested, 0.19% active; in the data active = inhibition above about 25%
Target sequence (Q9ULH1 325-724 limits assumed): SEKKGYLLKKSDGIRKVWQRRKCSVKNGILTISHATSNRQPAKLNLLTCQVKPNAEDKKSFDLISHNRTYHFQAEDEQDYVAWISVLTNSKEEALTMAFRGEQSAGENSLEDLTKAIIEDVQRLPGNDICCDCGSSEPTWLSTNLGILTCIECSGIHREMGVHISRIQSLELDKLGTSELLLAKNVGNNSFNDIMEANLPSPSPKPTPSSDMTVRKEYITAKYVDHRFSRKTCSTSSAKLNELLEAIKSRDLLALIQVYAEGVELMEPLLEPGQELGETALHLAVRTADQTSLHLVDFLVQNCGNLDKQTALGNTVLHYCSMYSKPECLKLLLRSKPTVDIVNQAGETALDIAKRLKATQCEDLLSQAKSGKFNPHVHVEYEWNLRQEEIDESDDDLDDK
ARFGAP1 inh = rat ARFGAP1 inhibition; Q62848; Arfgap1-stimulated ARF1 GTP hydrolysis, GDP FP detection; inhibition, % at 16.5 µM; 360,000 tested, 0.26% active; AID 651572;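 active = inhibition above a per-plate limit, mean inhibition of low control wells plus 3 SD, cut at about 25% in these data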
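Assay system: purified rat His6-Arfgap1 residues 1-136 (GAP domain); Reagent: human Δ17 ARF1 bound to GTP; Dosing: 16.5 µM single point, 1.26% DMSO; Times: GTP hydrolysis reaction 2 h at 25 °C; Signal: FP, GDP Alexa 633 tracer displaced from anti-GDP antibody, 620/688 nm; Measure: % inhibition from polarization.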
Of the large screens only hits and unclear results are named; the others gave an inactive call.

Cc1ccccc1Cn1ccc(NC(=O)c2cnn3c2NC(c2ccccc2)CC3C(F)(F)F)n1 (stereo not drawn)	LANA-H2A inh active
CC(C)c1ccc(NC(=O)CN2C(=O)NC(C)(C3CC3)C2=O)cc1 (stereo not drawn)	none
COCc1[nH]nc2c1C(c1ccccc1)NC2=O (stereo not drawn)	none (no result: CR mimetic SO, LANA-H2A inh, proCasp3 act, procasp7 counter)
C[C@@H]1ON(C)[C@H]2C[C@H]3c4cc(-c5ccc6c(c5)OCO6)ccc4CCN3C[C@@H]12	none (no result: CR mimetic SO, LANA-H2A inh, proCasp3 act, procasp7 counter)
Clc1ccc(C2Nc3ccccc3-n3cccc32)cc1 (stereo not drawn)	procasp7 counter 28
O=C(Nc1ccc(N2CCCC2)cc1)C(Cl)c1ccccc1 (stereo not drawn)	LANA-H2A inh 28 (no result: ASAP1 GAP inh, ARFGAP1 inh)
CCO/C=C1/C(=O)N(Cc2ccccc2)C(=O)c2ccccc21	ASAP1 GAP inh 31
Cc1cccnc1NC(=O)CCC(=O)c1cccs1	LANA-H2A inh 25
COc1ccc2noc3c2c1C(=O)c1ccccc1-3	LANA-H2A inh 167
COc1cccc(CNC(=O)c2cccc(S(=O)(=O)N3CCN(c4ccc(F)cc4)CC3)c2)c1	LANA-H2A inh 22
Cc1cc(=O)oc2cc(OCC(=O)N3CCN(C(=O)c4ccco4)CC3)ccc12	none
CC(=O)Nc1ccc(N(C(=O)c2ccco2)C(C(=O)NC2CCCC2)c2cccs2)cc1 (stereo not drawn)	none
CCCCC1O[C@@H](C)[C@@H]2CN3CCc4c([nH]c5ccccc45)[C@@H]3C[C@@H]2N1C (stereo partly drawn)	none (no result: CR mimetic SO, LANA-H2A inh, proCasp3 act, procasp7 counter)
COc1ccc2ccccc2c1CN1CCN(c2ncc(Cc3ccccc3)cn2)CC1	none (no result: CR mimetic SO, LANA-H2A inh, proCasp3 act, procasp7 counter)
Cc1ccc(NC(=O)C(C)OC(=O)COc2cccc(C(F)(F)F)c2)cc1 (stereo not drawn)	LANA-H2A inh 19
Oc1ccccc1CNc1cnc2ccccc2c1	LANA-H2A inh 20
COc1ccccc1C1C(C(=O)c2ccco2)=C(O)C(=O)N1c1cc(C)on1 (stereo not drawn)	none
Cc1ccccc1C(=O)N[C@@H](CC(C)C)C(=O)N1CCC[C@H]1C(=O)NCc1ccccc1	none (no result: CR mimetic SO, LANA-H2A inh, proCasp3 act, procasp7 counter)
O=C(CNC(=O)OCc1ccccc1)NC1CCCCCC1	LANA-H2A inh 17
Cc1ccc(NC(=O)C(C)OC(=O)COc2cccc(C(F)(F)F)c2)cc1S(=O)(=O)N1CCOCC1 (stereo not drawn)	none (no result: CR mimetic SO, LANA-H2A inh, proCasp3 act, procasp7 counter)
CCCCN(C(=O)C(C)N1C(=O)c2ccccc2C1=O)c1c(N)n(CCCC)c(=O)[nH]c1=O (stereo not drawn)	none
COc1ccc(CNC(=O)[C@@H](NC(=O)C2CCN(S(=O)(=O)c3ccc(C)cc3)CC2)C(C)C)cc1OC	LANA-H2A inh 12
CCc1ccc(N2C(=O)CN(Cc3cccs3)C2=S)cc1	LANA-H2A inh active
CC1CCCN(Cc2nc3c(c(=O)n(C)c(=O)n3C)n2CC(N)=O)C1 (stereo not drawn)	LANA-H2A inh 13
O=C(CCCN1C(=O)c2cccnc2C1=O)N1CC(=O)N(CCc2ccccc2)C(=O)C1	LANA-H2A inh 25
Cc1ccc(S(=O)(=O)Nc2ccccc2C(=O)N2CCN(C)CC2)cc1	LANA-H2A inh 102
COc1ccc(OC)c(N(CC(=O)NCc2ccccc2)S(=O)(=O)c2ccc(OC)c(OC)c2)c1	LANA-H2A inh 41
CC(C)Oc1ccc(CNC(=O)CCC(=O)N2CC(C)Sc3ccccc32)cc1 (stereo not drawn)	LANA-H2A inh 27
Cc1cccc(Cn2c(N(C)CCO)nc3c2c(=O)[nH]c(=O)n3C)c1	LANA-H2A inh 14
CC(=O)[C@]1(O)Cc2c(O)c3c(c(O)c2[C@@H](O[C@H]2C[C@H](N)[C@H](O)[C@H](C)O2)C1)C(=O)c1ccccc1C3=O	LANA-H2A inh 49 (no result: ASAP1 GAP inh, ARFGAP1 inh)
CN1CCCCC(NC(=O)c2cccc(F)c2)C1=O (stereo not drawn)	none (no result: CR mimetic SO, LANA-H2A inh, proCasp3 act, procasp7 counter)
CC1CCN(C(=O)CCNS(=O)(=O)c2ccc(Br)cc2)CC1	LANA-H2A inh 24
CCN(c1ccccc1)S(=O)(=O)c1ccc(Cl)c(C(=O)NC2CCN(Cc3ccccc3)CC2)c1	none (no result: CR mimetic SO, LANA-H2A inh, proCasp3 act, procasp7 counter)
CCOc1ccccc1OCCCC(=O)Nc1ccc(Cl)c(S(=O)(=O)N2CCOCC2)c1	LANA-H2A inh 30
Cc1cccn2c(=O)c3cc(C#N)c(=NC(=O)c4cccs4)n(CC(C)C)c3nc12	none
CCOc1cc(C(=O)N/N=C/c2cn(-c3ccccc3)nc2-c2cc3ccccc3o2)cc(OCC)c1OCC	none (no result: CR mimetic SO, LANA-H2A inh, proCasp3 act, procasp7 counter)
CCN(Cc1nc2cc(Cl)ccc2c(=O)[nH]1)C(=O)c1cccc(OCc2c(C)noc2C)c1	LANA-H2A inh 91
COc1cccc(CCNC(=O)CC2C(=O)NCCN2CC(C)(C)C)c1 (stereo not drawn)	LANA-H2A inh 17
N=C1c2ccccc2CN1NC(=O)CC12CC3CC(CC(C3)C1)C2	CR mimetic SO 56
CCOC(=O)C1=C(C)N(CCCC(=O)NCc2ccc3c(c2)OCO3)C(=O)NC1c1ccc(Br)cc1 (stereo not drawn)	none
CCc1ccc(S(=O)(=O)/N=C2\C=C(NS(=O)(=O)c3ccccc3)C(=O)c3ccccc32)cc1	none (no result: CR mimetic SO, LANA-H2A inh, proCasp3 act, procasp7 counter)
COc1ccc(NC(=O)c2ocnc2C)cc1OC	none (no result: ASAP1 GAP inh, ARFGAP1 inh)
COc1ccc2nc(NC(=O)CSC(C)C(=O)Nc3cc(C)on3)sc2c1 (stereo not drawn)	LANA-H2A inh 17
CCC/C(=N/NC(=O)c1cccc(Cl)c1)c1ccccc1	LANA-H2A inh 14
Cc1ccccc1-n1c(SCC(=O)NC(N)=O)nc2sc(-c3ccccc3)cc2c1=O	none
O=C(CCCN1C(=O)c2cccnc2C1=O)Nc1ccccc1F	none
CCCCCNC(=O)C(=O)C1C(=O)Nc2ccccc21 (stereo not drawn)	CR mimetic SO 56
Cc1ccc(S(=O)(=O)N(CCCc2c(C)nc[nH]c2=O)c2ccccc2)cc1	none (no result: CR mimetic SO, LANA-H2A inh, proCasp3 act, procasp7 counter)
CN(CC(=O)Nc1ccc(Cl)cc1)C1=NS(=O)(=O)c2ccccc21	LANA-H2A inh 27
COCc1cc(N2CCNC[C@H]2C)ccc1N1C[C@@H](C)O[C@@H](C)C1	none (no result: CR mimetic SO, LANA-H2A inh, proCasp3 act, procasp7 counter)
COc1cccc2c1C(=O)c1c(O)c3c(c(O)c1C2=O)C[C@@](O)(C(C)=O)C[C@@H]3O[C@H]1C[C@H](N)[C@H](O)[C@H](C)O1	none (no result: CR mimetic SO, LANA-H2A inh, proCasp3 act, procasp7 counter)
O=C(O)c1ccccc1-c1ccccc1C(=O)NCc1cccc(C(F)(F)F)c1	LANA-H2A inh 18
COc1ccccc1CCn1cnc2c3cc(C)ccc3n(C)c2c1=O	LANA-H2A inh 24
Cc1ccc(C)c(S(=O)(=O)/N=C2\C=C(NS(=O)(=O)c3ccccc3)C(=O)c3ccccc32)c1	LANA-H2A inh 31
COc1ccccc1CCn1cnc(-c2ccc(Br)cc2)c1CC(C)C	none (no result: CR mimetic SO, LANA-H2A inh, proCasp3 act, procasp7 counter)
COc1cccc(CN2CCNC(=O)C2CC(=O)NCCCN2CCCC2=O)c1 (stereo not drawn)	none
CCC(C)NCCOCCOc1ccc(Cl)c(C)c1C (stereo not drawn)	none
O=C1c2ccccc2-c2onc3ccc(NCCCn4ccnc4)c1c23	LANA-H2A inh 176 (no result: ASAP1 GAP inh, ARFGAP1 inh)
CN(C)C(CNC(=O)c1ccc(Cl)c(S(=O)(=O)N2CCCCCC2)c1)c1ccccc1 (stereo not drawn)	LANA-H2A inh 15
Cc1ccccc1S(=O)(=O)N1CCCc2nc(C)c(C)cc21	none (no result: CR mimetic SO, LANA-H2A inh, proCasp3 act, procasp7 counter)
CCN1CCN(C2=C(NS(=O)(=O)c3ccc(NC(C)=O)cc3)C(=O)c3ccccc3C2=O)CC1	none
